Results from paper PMC10731006 (Heliyon, 2023).
≈ marks a conversion by molar mass, not a printed value. Entries after “also recorded” stand apart in the source; their conditions may differ.

Tests used:
[1] = test system: Bacillus cereus (ATCC 11778); test: Micro-broth dilution assay; type: cell-based; settings: ATCC11778, read-out: MIC BC
[2] = test system: cancer cell lines (U87, MCF-7 and A549) compared to normal cells (HDF); test: MTT cytotoxicity, cancer cell lines compared to normal cells; type: cell-based, human; settings: 96 h treatment
How it was run: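 A549 and MCF7 grown in RPMI 1640, HDF and U87 in DMEM, each with 10% FCS, 2 mM L-glutamine, 1% pen-strep, 37 °C, 5% CO2. Cells at 1 × 10^4 cells/ml were adhered overnight, then exposed 96 h to test compound (final 1–600 […] in medium). Controls were blank, untreated, DMSO-matched and cisplatin (1–100 μM/mL). MTT 5 mg/ml for 4 h; DMSO-solubilised formazan read at 540 nm, triplicate. IC50 from curve fitting; selectivity index = HDF IC50 / cancer-line IC50.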

[3] = test system: Escherichia coli (ATCC 25922); test: Micro-broth dilution assay; type: cell-based; settings: ATCC25922, read-out: MIC EC
[4] = test system: glioblastoma (U-87 MG) cells; test: MTT cytotoxicity assay, U-87 MG; type: cell-based, human; settings: for IC50: Homo sapiens, U-87 MG, 96 h, read-out: IC50 U87; for SI U87 (selectivity index): IC50 in HDF / IC50 in U87, 96 h
How it was run: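 U-87 MG cells were cultured in DMEM with 10% FCS, 2 mM L-glutamine and 1% penicillin-streptomycin at 37 °C, 5% CO2. Seeding was 1 × 10^4 cells/ml; after overnight adherence, test compound diluted in medium (six final levels, 1–600) was applied for 96 h alongside DMSO-matched and cisplatin controls. Read-out: MTT 5 mg/ml for 4 h, DMSO solubilisation, A540, in triplicate, IC50 fitted. SI = IC50 in HDF / IC50 in U87.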

[5] = test system: human dermal fibroblast (HDF, human dermal cell line); test: MTT cytotoxicity assay, normal cells; type: cell-based; settings: Homo sapiens, Fibroblast, 96 h, read-out: IC50 HDF
How it was run: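 Human dermal fibroblasts were maintained in DMEM with 10% FCS, 2 mM L-glutamine and 1% penicillin-streptomycin (37 °C, 5% CO2). They were seeded at 1 × 10^4 cells/ml, allowed to adhere overnight, then treated 96 h with serially diluted test compound (six final levels, 1–600) beside DMSO-matched vehicle and cisplatin controls. Then MTT 5 mg/ml was added for 4 h, formazan taken up in DMSO, and absorbance read at 540 nm, in triplicate. IC50 was fitted.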

[6] = test system: Staphylococcus aureus (ATCC 10145); test: Micro-broth dilution assay; type: cell-based; settings: ATCC10145, read-out: MIC SA
[7] = ABTS radical scavenging assay
B. subtilis (ATCC 6633) [8] = test: Micro-broth dilution assay; type: cell-based; settings: Bacillus subtilis, ATCC6633, read-out: MIC BS
[9] = DPPH radical scavenging assay
B. subtilis (ATCC 6633) [10] = test: Agar diffusion test, B. subtilis; type: cell-based; settings: Bacillus subtilis, ATCC6633, read-out: Zone of inhibition BS
[11] = test system: Pseudomonas aeruginosa (ATCC 13048); test: Micro-broth dilution assay; type: cell-based; settings: ATCC13048, read-out: MIC PA
[12] = test system: breast cancer (MCF7) cells; test: MTT cytotoxicity assay, MCF7; type: cell-based, human; settings: for IC50: Homo sapiens, MCF7, 96 h, read-out: IC50 MCF-7; for SI MCF-7 (selectivity index): IC50 in HDF / IC50 in MCF-7, 96 h
How it was run: (§1)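 Cells were grown in RPMI 1640 with 10% FCS, 2 mM L-glutamine and 1% penicillin-streptomycin at 37 °C under 5% CO2. They were seeded at 1 × 10^4 cells/ml, left overnight to adhere, and exposed 96 h to test compound diluted in medium (six final levels, 1–600), with DMSO-matched and cisplatin controls. MTT at 5 mg/ml was added for 4 h, formazan dissolved in DMSO, and A540 read, in triplicate. IC50 was fitted from the data. SI = IC50 in HDF / IC50 in this line.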

[13] = test system: non-small cell lung cancer (A549) cells; test: MTT cytotoxicity assay, A549; type: cell-based, human; settings: for IC50: Homo sapiens, A549, 96 h, read-out: IC50 A549; for SI A549 (selectivity index): IC50 in HDF / IC50 in A549, 96 h
How it was run: as §1

[14] = test system: Bacillus cereus (ATCC 11778); test: Agar diffusion test, B. cereus; type: cell-based; settings: ATCC11778, read-out: Zone of inhibition BC
[15] = test system: Gram-positive and Gram-negative bacterial test strains; test: Antibacterial activity, whole panel of test strains; type: cell-based
How it was run: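 Disc diffusion followed CLSI (2012). Test compound at 10, 50 and 100 μg/disc was loaded on 6-mm blank filter discs laid on Mueller Hinton agar seeded at 10^6 cells/ml. Strains were S. aureus ATCC 10145, B. cereus ATCC 11778, B. subtilis ATCC 6633, P. aeruginosa ATCC 13048 and E. coli ATCC 25922. Inhibition zones were recorded.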

[16] = test system: Pseudomonas aeruginosa (ATCC 13048); test: Agar diffusion test, P. aeruginosa; type: cell-based; settings: ATCC13048, read-out: Zone of inhibition PA
[17] = test system: Escherichia coli (ATCC 25922); test: Agar diffusion test, E. coli; type: cell-based; settings: ATCC25922, read-out: Zone of inhibition EC

MIC [1] [µg/mL] | MIC [3] [µg/mL] | MIC [6] [µg/mL] | IC50 ± SD, ABTS [7] [µg/mL] | MIC (B. subtilis (ATCC 6633) [8]) [µg/mL] | IC50 ± SD, DPPH [9] [µg/mL] | MIC [11] [µg/mL] | Compound | cytotoxic / anti-proliferative activity in words [2] | IC50 [4] [µM] | SI U87 (selectivity index) [4] | IC50 [5] [µM] | % inhibition ±SD, ABTS ([7]; 5 μg/ml) [%] | % inhibition ±SD, ABTS ([7]; 10 μg/ml) [%] | % inhibition ±SD, ABTS ([7]; 25 μg/ml) [%] | % inhibition ±SD, ABTS ([7]; 50 μg/ml) [%] | % inhibition ±SD, ABTS ([7]; 100 μg/ml) [%] | % inhibition ±SD, DPPH ([9]; 10 μg/ml) [%] | % inhibition ±SD, DPPH ([9]; 25 μg/ml) [%] | % inhibition ±SD, DPPH ([9]; 50 μg/ml) [%] | % inhibition ±SD, DPPH ([9]; 100 μg/ml) [%] | also measured
500 (≈ 889 µM) | > 500 | > 500 | 17.8 ± 1.1 (≈ 31.6 µM) | 500 (≈ 889 µM) | 32.6 ± 2.9 (≈ 57.9 µM) | > 500 | COC(=O)c1cn(C2CC2)c2cc(N3CCN(C(=O)c4c(C)nnn4Cc4ccc(F)cc4)CC3)c(F)cc2c1=O [Compound 6a, methyl 7-(4-(1-(4-fluorobenzyl)-4-methyl-1H-1,2,3-triazole-5-carbonyl)piperazin-1-yl)-1-cyclopropyl-6-fluoro-4-oxo-1,4-dihydroquinoline-3-carboxylate] | remarkable anti-proliferative activity against all three cell-lines; also recorded: significant cytotoxic activity against all cancer cell lines | 34.6 ± 7.8 | 14.6 | 504 ± 19.9 | 22.7 ± 0.2 | 48.7 ± 0.5 | 53.5 ± 0.3 | 71.1 ± 1.0 | 75.5 ± 0.5 | 40.2 ± 0.4 | 47.2 ± 1.0 | 53.2 ± 0.9 | 63.3 ± 0.8 | % inhibition ±SD, DPPH ([9]; 5 μg/ml): 27.04 ± 0.2%; zone of inhibition at 100 µg/disc (B. subtilis (ATCC 6633) [10]): 11.3 ± 1.2 mm; zone of inhibition at 300 µg/disc (B. subtilis (ATCC 6633) [10]): 13.1 ± 0.6 mm; zone of inhibition at 500 µg/disc (B. subtilis (ATCC 6633) [10]): 14.6 ± 0.7 mm; IC50 [12]: 112 ± 10.1 µM; SI MCF-7 (selectivity index) [12]: 4.5; IC50 [13]: 139 ± 9.3 µM; SI A549 (selectivity index) [13]: 3.6; zone of inhibition at 100 µg/disc [14]: 12.7 ± 0.6 mm; zone of inhibition at 300 µg/disc [14]: 14.6 ± 0.3 mm; zone of inhibition at 500 µg/disc [14]: 15.3 ± 0.3 mm; antibacterial activity in words [15]: bioactivity against Gram-positive bacterial test strains
> 500 | 500 (≈ 889 µM) | > 500 | 35.3 ± 1.6 (≈ 62.7 µM) | > 500 | 32.4 ± 1.1 (≈ 57.6 µM) | 500 (≈ 889 µM) | COC(=O)c1cn(C2CC2)c2cc(N3CCN(C(=O)c4c(C)nnn4Cc4cccc(F)c4)CC3)c(F)cc2c1=O [Compound 6b, methyl 7-(4-(1-(3-fluorobenzyl)-4-methyl-1H-1,2,3-triazole-5-carbonyl)piperazin-1-yl)-1-cyclopropyl-6-fluoro-4-oxo-1,4-dihydroquinoline-3-carboxylate] | remarkable anti-proliferative activity against all three cell-lines; also recorded: significant cytotoxic activity against all cancer cell lines | 1.2 ± 0.8 | 142.3 | 171 ± 8.1 | 11.8 ± 0.5 | 28.3 ± 0.4 | 43.4 ± 0.3 | 53.9 ± 0.8 | 72.9 ± 0.5 | 18.9 ± 0.3 | 40.6 ± 0.9 | 58.5 ± 0.6 | 84.1 ± 0.2 | zone of inhibition at 100 µg/disc [16]: 12.3 ± 0.7 mm; zone of inhibition at 300 µg/disc [16]: 13.6 ± 0.6 mm; zone of inhibition at 500 µg/disc [16]: 15.3 ± 0.3 mm; zone of inhibition at 100 µg/disc [17]: 10.6 ± 1.2 mm; zone of inhibition at 300 µg/disc [17]: 13.3 ± 1.5 mm; zone of inhibition at 500 µg/disc [17]: 14.7 ± 0.6 mm; IC50 [12]: 10.6 ± 2.3 µM; SI MCF-7 (selectivity index) [12]: 16.1; IC50 [13]: 29.4 ± 6.2 µM; SI A549 (selectivity index) [13]: 5.8; antibacterial activity in words [15]: activity against Gram-negative ones without inhibiting the Gram-positive test strains
